# Measurements published in ChEMBL document CHEMBL1125042, “Hypolipidemic activity of rifamycin derivatives” (J Med Chem, 1990).
# How the values were obtained:
# Rattus norvegicus [1] = experiment: Tested for hypolipidemic activity in male rats, cholesterol was determined in serum at 10 mg/kg; type: functional
# Method in brief: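 Groups of eight male Wistar rats (200–230 g) dosed orally in PEG 400, either daily for 7 days (killed 24 h after the last dose) or for 4 days with a second dose on day 4 (killed 16 h later). Fasted 16 h. Paired sera pooled, lipoproteins separated by ultracentrifugation (1.006 and 1.040 g/cm³), HDL taken as the infranatant. Cholesterol measured enzymatically; % vs vehicle, mean ± SEM of four pools.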
# Rattus norvegicus [2] = experiment: Hypolipidemic activity was determined in male rats, and high-density lipoprotein level was determined at 10 mg/kg; type: functional
# Method in brief: (§1)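 Male Wistar rats (200–230 g), eight per group, were dosed orally in PEG 400 at 8 a.m. for 4 days, plus a second dose at 4 p.m. on day 4. Rats were fasted 16 h and killed 16 h after the last dose. Sera from pairs of rats were pooled. LDL (up to 1.040 g/cm³) was separated by ultracentrifugation and the HDL infranatant taken. Cholesterol was measured enzymatically. Results are % versus vehicle control, mean ± SEM of four pools, Student's t test.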
# Rattus norvegicus [3] = experiment: Hypolipidemic activity was determined in male rats, and low-density lipoprotein level was determined at 10 mg/kg; type: functional; method in brief: as §1
# [4] = Inhibitory activity against RNA polymerase was determined; parameters: species or system Escherichia coli
# Method in brief: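 E. coli DNA-dependent RNA polymerase inhibition measured in vitro on ether-extracted, permeabilized E. coli cells.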
# Rattus norvegicus [5] = experiment: Hypolipidemic activity was determined by measuring the % serum HDL in hypercholesterolemic RICO rat at a dose of 10 mg/kg; type: functional, organism-based; parameters: dose 10 mg/kg
# Method in brief: (§2)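 Genetically hypercholesterolemic RICO rats (Tif:RAI,f,SPF) were dosed orally for 7 days. Sera were collected after a 16 h fast and pooled in pairs. LDL (1.006–1.040 g/cm³) and HDL infranatant were separated by ultracentrifugation. Cholesterol and triglycerides were measured enzymatically. Results are % change versus vehicle control, mean ± SEM of four pools.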
# Rattus norvegicus [6] = experiment: Hypolipidemic activity was determined by measuring the % serum HDL in hypercholesterolemic RICO rat at a dose of 3 mg/kg; type: functional, organism-based; parameters: dose 3 mg/kg; method in brief: as §2
# Rattus norvegicus [7] = experiment: Hypolipidemic activity was determined by measuring the % serum HDL in hypercholesterolemic RICO rat at a dose of 30 mg/kg; type: functional, organism-based; parameters: dose 30 mg/kg; method in brief: as §2
# Rattus norvegicus [8] = experiment: Hypolipidemic activity was determined by measuring the % serum HDL in normal rat at a dose of 1 mg/kg; type: functional, organism-based; parameters: dose 1 mg/kg
# Method in brief: (§3)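 Normal male Wistar rats (200–230 g), eight per group, were dosed orally in PEG 400 once daily for 7 days. They were fasted 16 h and killed 24 h after the last dose. Serum from pairs was pooled and LDL/HDL fractions were ultracentrifuged. Cholesterol and triglycerides were measured enzymatically. Results are % versus vehicle control, mean ± SEM of four pools, Student's t test.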
# Rattus norvegicus [9] = experiment: Hypolipidemic activity was determined by measuring the % serum HDL in normal rat at a dose of 3 mg/kg; type: functional, organism-based; parameters: dose 3 mg/kg; method in brief: as §3
# Rattus norvegicus [10] = experiment: Hypolipidemic activity was determined by measuring the % serum HDL in normal rat at a dose of 30 mg/kg; type: functional, organism-based; parameters: dose 30 mg/kg; method in brief: as §3
# Rattus norvegicus [11] = experiment: Hypolipidemic activity was determined by measuring the % serum HDL-cholesterol in normal rat at the specified dose of 10 mg/kg; type: functional, organism-based; parameters: dose 10 mg/kg
# Method in brief: (§4)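 Male Wistar rats (200–230 g, n=8 per group) were given oral doses in PEG 400 and fasted 16 h before being killed under pentothal. Paired sera were pooled with 0.05% EDTA and 0.01% thimerosal, and LDL/HDL were separated by ultracentrifugation. Cholesterol was measured enzymatically. Results are % versus vehicle control, mean ± SEM of four serum pools, Student's t test.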
# Rattus norvegicus [12] = experiment: Hypolipidemic activity was determined by measuring the % serum HDL-cholesterol in normal rat at the specified dose of 30 mg/kg; type: functional, organism-based; parameters: dose 30 mg/kg; method in brief: as §4
# Rattus norvegicus [13] = experiment: Hypolipidemic activity was determined by measuring the % serum cholesterol in hypercholesterolemic RICO rat at a dose of 10 mg/kg; type: functional, organism-based; parameters: dose 10 mg/kg; method in brief: as §2
# Rattus norvegicus [14] = experiment: Hypolipidemic activity was determined by measuring the % serum cholesterol in hypercholesterolemic RICO rat at a dose of 3 mg/kg; type: functional, organism-based; parameters: dose 3 mg/kg; method in brief: as §2
# Rattus norvegicus [15] = experiment: Hypolipidemic activity was determined by measuring the % serum cholesterol in hypercholesterolemic RICO rat at a dose of 30 mg/kg; type: functional, organism-based; parameters: dose 30 mg/kg; method in brief: as §2
# Rattus norvegicus [16] = experiment: Hypolipidemic activity was determined by measuring the % serum cholesterol in normal rat at a dose of 1 mg/kg; type: functional, organism-based; parameters: dose 1 mg/kg; method in brief: as §3
# Rattus norvegicus [17] = experiment: Hypolipidemic activity was determined by measuring the % serum cholesterol in normal rat at a dose of 10 mg/kg; type: functional, organism-based; parameters: dose 10 mg/kg; method in brief: as §3
# Rattus norvegicus [18] = experiment: Hypolipidemic activity was determined by measuring the % serum cholesterol in normal rat at a dose of 3 mg/kg; type: functional, organism-based; parameters: dose 3 mg/kg; method in brief: as §3
# Rattus norvegicus [19] = experiment: Hypolipidemic activity was determined by measuring the % serum cholesterol in normal rat at a dose of 30 mg/kg; type: functional, organism-based; parameters: dose 30 mg/kg; method in brief: as §3
# Rattus norvegicus [20] = experiment: Hypolipidemic activity was determined by measuring the % serum cholesterol in rat at the specified dose of 10 mg/kg; type: functional, organism-based; parameters: dose 10 mg/kg; method in brief: as §4
# Rattus norvegicus [21] = experiment: Hypolipidemic activity was determined by measuring the % serum cholesterol in rat at the specified dose of 30 mg/kg; type: functional, organism-based; parameters: dose 30 mg/kg; method in brief: as §4
# Rattus norvegicus [22] = experiment: Hypolipidemic activity was determined by measuring the % serum LDL-cholesterol in hypercholesterolemic RICO rat at a dose of 10 mg/kg; type: functional, organism-based; parameters: dose 10 mg/kg; method in brief: as §2
# Rattus norvegicus [23] = experiment: Hypolipidemic activity was determined by measuring the % serum LDL-cholesterol in hypercholesterolemic RICO rat at a dose of 3 mg/kg; type: functional, organism-based; parameters: dose 3 mg/kg; method in brief: as §2
# Rattus norvegicus [24] = experiment: Hypolipidemic activity was determined by measuring the % serum LDL-cholesterol in hypercholesterolemic RICO rat at a dose of 30 mg/kg; type: functional, organism-based; parameters: dose 30 mg/kg; method in brief: as §2
# Rattus norvegicus [25] = experiment: Hypolipidemic activity was determined by measuring the % serum LDL in normal rat at a dose of 1 mg/kg; type: functional, organism-based; parameters: dose 1 mg/kg; method in brief: as §3
# Rattus norvegicus [26] = experiment: Hypolipidemic activity was determined by measuring the % serum LDL in normal rat at a dose of 10 mg/kg; type: functional, organism-based; parameters: dose 10 mg/kg; method in brief: as §3
# Rattus norvegicus [27] = experiment: Hypolipidemic activity was determined by measuring the % serum LDL in normal rat at a dose of 3 mg/kg; type: functional, organism-based; parameters: dose 3 mg/kg; method in brief: as §3
# Rattus norvegicus [28] = experiment: Hypolipidemic activity was determined by measuring the % serum LDL in normal rat at a dose of 30 mg/kg; type: functional, organism-based; parameters: dose 30 mg/kg; method in brief: as §3
# Rattus norvegicus [29] = experiment: Hypolipidemic activity was determined by measuring the % serum triglycerides in normal rat at a dose of 3 mg/kg; type: functional, organism-based; parameters: dose 3 mg/kg; method in brief: as §3
# Rattus norvegicus [30] = experiment: Hypolipidemic activity was determined by measuring the % serum triglycerides in normal rat at a dose of 30 mg/kg; type: functional, organism-based; parameters: dose 30 mg/kg; method in brief: as §3
# Rattus norvegicus [31] = experiment: Hypolipidemic activity was determined by measuring the % serum LDL-cholesterol in normal rat at the specified dose of 30 mg/kg; type: functional, organism-based; parameters: dose 30 mg/kg; method in brief: as §4
# Rattus norvegicus [32] = experiment: Hypolipidemic activity was determined by measuring the % serum triglycerides in hypercholesterolemic RICO rat at a dose of 10 mg/kg; type: functional, organism-based; parameters: dose 10 mg/kg; method in brief: as §2
# Rattus norvegicus [33] = experiment: Hypolipidemic activity was determined by measuring the % serum triglycerides in hypercholesterolemic RICO rat at a dose of 3 mg/kg; type: functional, organism-based; parameters: dose 3 mg/kg; method in brief: as §2
# Rattus norvegicus [34] = experiment: Hypolipidemic activity was determined by measuring the % serum triglycerides in hypercholesterolemic RICO rat at a dose of 30 mg/kg; type: functional, organism-based; parameters: dose 30 mg/kg; method in brief: as §2
# Rattus norvegicus [35] = experiment: Hypolipidemic activity was determined by measuring the % serum LDL-cholesterol in normal rat at the specified dose of 10 mg/kg; type: functional, organism-based; parameters: dose 10 mg/kg; method in brief: as §4
# Rattus norvegicus [36] = experiment: Hypolipidemic activity was determined by measuring the % serum triglycerides in normal rat at a dose of 1 mg/kg; type: functional, organism-based; parameters: dose 1 mg/kg; method in brief: as §3
# Rattus norvegicus [37] = experiment: Hypolipidemic activity was determined by measuring the % serum triglycerides in normal rat at a dose of 10 mg/kg; type: functional, organism-based; parameters: dose 10 mg/kg; method in brief: as §3
# Staphylococcus aureus = experiment: Antibacterial activity against Staphylococcus aureus 10B; type: functional
# Method in brief: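 Agar dilution on DST agar with 2-fold drug dilutions. Inoculum of 10⁴ viable S. aureus 10B was taken from liquid-nitrogen stock, thawed 30 min and not subcultured. It was applied by multipoint replicator and incubated overnight at 37 °C. MIC is the lowest concentration inhibiting growth relative to control cultures.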
# Rattus norvegicus [38] = experiment: Hypolipidemic activity was determined by measuring the % serum HDL in normal rat at a dose of 10 mg/kg; type: functional, organism-based; parameters: dose 10 mg/kg; method in brief: as §3
compound,measurement,setting,value
COC1/C=C/OC2(C)Oc3c(C)c(OC(=O)C(C)(C)C)c4c(c3C2=O)C(=O)C(N2CCN(Cc3c(C)cc(C)cc3C)CC2)=C(C4=O)N(C(=O)C(C)(C)C)C(=O)/C(C)=C\C=C\C(C)C(O)C(C)C(O)C(C)C(OC(C)=O)C1C (configuration not stated),Activity,Rattus norvegicus [1],-30%
same,Activity,Rattus norvegicus [2],-33%
same,Activity,Rattus norvegicus [3],-55%
same,IC50,[4],> 100 µg/mL
same,Serum HDL-cholesterol,Rattus norvegicus [5],-24%
same,Serum HDL-cholesterol,Rattus norvegicus [6],-6%
same,Serum HDL-cholesterol,Rattus norvegicus [7],-45%
same,Serum HDL-cholesterol,Rattus norvegicus [8],0%
same,Serum HDL-cholesterol,Rattus norvegicus [9],-4%
same,Serum HDL-cholesterol,Rattus norvegicus [10],-34%
same,Serum HDL-cholesterol,Rattus norvegicus [11],-11%
same,Serum HDL-cholesterol,Rattus norvegicus [12],-27%
same,Serum cholesterol,Rattus norvegicus [13],-29%
same,Serum cholesterol,Rattus norvegicus [14],-12%
same,Serum cholesterol,Rattus norvegicus [15],-50%
same,Serum cholesterol,Rattus norvegicus [16],-5%
same,Serum cholesterol,Rattus norvegicus [17],-19%
same,Serum cholesterol,Rattus norvegicus [18],-4%
same,Serum cholesterol,Rattus norvegicus [19],-27%
same,Serum cholesterol,Rattus norvegicus [20],-16%
same,Serum cholesterol,Rattus norvegicus [21],-33%
same,Serum LDL-cholesterol,Rattus norvegicus [22],-53%
same,Serum LDL-cholesterol,Rattus norvegicus [23],-35%
same,Serum LDL-cholesterol,Rattus norvegicus [24],-69%
same,Serum LDL-cholesterol,Rattus norvegicus [25],-8%
same,Serum LDL-cholesterol,Rattus norvegicus [26],-56%
same,Serum LDL-cholesterol,Rattus norvegicus [27],-34%
same,Serum LDL-cholesterol,Rattus norvegicus [28],-51%
same,Serum triglyceride,Rattus norvegicus [29],14%
same,Serum triglyceride,Rattus norvegicus [30],-22%
same,Serum LDL-cholesterol,Rattus norvegicus [31],-68%
same,Serum triglyceride,Rattus norvegicus [32],-32%
same,Serum triglyceride,Rattus norvegicus [33],-11%
same,Serum triglyceride,Rattus norvegicus [34],-47%
same,Serum LDL-cholesterol,Rattus norvegicus [35],-26%
same,Serum triglyceride,Rattus norvegicus [36],14%
same,Serum triglyceride,Rattus norvegicus [37],-17%
same,MIC,Staphylococcus aureus,64 µg/mL
same,Serum HDL-cholesterol,Rattus norvegicus [38],-21%
COC1/C=C/OC2(C)Oc3c(C)c(O)c4c(O)c(c(N5CCN(Cc6c(C)cc(C)cc6C)CC5)c(O)c4c3C2=O)NC(=O)/C(C)=C\C=C\C(C)C(=O)C(C)C(O)C(C)C(OC(C)=O)C1C (configuration not stated),Activity,Rattus norvegicus [1],-11%
same,Activity,Rattus norvegicus [2],-15%
same,Activity,Rattus norvegicus [3],1%
same,MIC,Staphylococcus aureus,64 µg/mL
COC1/C=C/OC2(C)Oc3c(C)c(O)c4c(O)c(c(N5CCN(Cc6c(C)cc(C)cc6C)CC5)c(O)c4c3C2=O)NC(=O)/C(C)=C\C=C\C(C)C(O)C(C)C(=O)C(C)C(OC(C)=O)C1C (configuration not stated),Activity,Rattus norvegicus [1],-18%
same,Activity,Rattus norvegicus [2],-23%
same,Activity,Rattus norvegicus [3],-1%
same,MIC,Staphylococcus aureus,2 µg/mL
